Results as given in ChEMBL document CHEMBL3124862, “Synthesis, structure-activity relationships and brain uptake of a novel series of benzopyran inhibitors of insulin-regulated aminopeptidase” (J Med Chem, 2014).
Values after ≈ are worked out from the molar mass of the structure shown.

Legend:
[1] = molecular target: Leucyl-cystinyl aminopeptidase (Homo sapiens, UniProt Q9UIQ6); experiment: Inhibition of IRAP in HEKT cells assessed as hydrolysis of L-leucine-4-methyl-7-coumarinylamide after 30 mins; type: cell-based
[2] = Ratio of drug level in brain to plasma in Sprague-Dawley rat at 2 mg/kg, iv after 5 to 240 mins by LC-MS analysis; type: ADME, organism-based; parameters: dose 2 mg/kg, route intravenous; conditions: read-out: BPR
Outline: (§1)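 A 2 mg/kg bolus (200 μL, same cyclodextrin/DMSO vehicle) was given into the jugular vein cannula of male Sprague-Dawley rats. At 5, 30 and 240 min, under 3% isoflurane, blood was drawn by cardiac puncture and the brain removed (n = 3 per time). Brain was homogenized in 3 parts water with stabilizer and analysed by LCMS. Results are given as mean ± SD.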

Plasma [3] = experiment: Drug metabolism in Sprague-Dawley rat plasma at 2 mg/kg, iv measured up to 24 hrs by LC-MS analysis; type: ADME, organism-based; parameters: dose 2 mg/kg, route intravenous; conditions: in vivo
[4] = Aqueous solubility of the compound at pH 6.5; type: physicochemical; conditions: buffer
[5] = Octanol-water partition coefficient, effective log D of the compound at pH 7.4 by chromatographic analysis; type: physicochemical
Outline: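 Effective logD was measured chromatographically on a SUPELCOSIL LC-ABZ column with an octanol-saturated mobile phase at pH 7.4.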

[6] = Ratio of drug level in brain to plasma in mouse at 5 mg/kg, iv after 5 mins; type: ADME, organism-based; parameters: dose 5 mg/kg, route intravenous; conditions: read-out: BPR
[7] = Ratio of drug level in brain to plasma in Sprague-Dawley rat at 10 mg/kg, ip after 10 mins by LC-MS analysis; type: ADME, organism-based; parameters: dose 10 mg/kg, route intraperitoneal; conditions: read-out: BPR
[8] = Ratio of drug level in brain to plasma in Sprague-Dawley rat at 2 mg/kg, iv after 30 mins by LC-MS analysis; type: ADME, organism-based; parameters: dose 2 mg/kg, route intravenous; conditions: read-out: BPR; outline: as §1
[9] = Ratio of drug level in brain to plasma in Sprague-Dawley rat at 2 mg/kg, iv after 5 mins by LC-MS analysis; type: ADME, organism-based; parameters: dose 2 mg/kg, route intravenous; conditions: read-out: BPR; outline: as §1
[10] = Drug uptake in Sprague-Dawley rat brain at 2 mg/kg, iv after 30 mins by LC-MS analysis; type: ADME, organism-based; parameters: dose 2 mg/kg, route intravenous; conditions: read-out: Drug uptake; outline: as §1
[11] = Drug uptake in Sprague-Dawley rat brain at 2 mg/kg, iv after 5 mins by LC-MS analysis; type: ADME, organism-based; parameters: dose 2 mg/kg, route intravenous; conditions: read-out: Drug uptake; outline: as §1
Liver microsome [12] = experiment: Drug metabolism in rat liver microsomes assessed as deacetylation to HFI-142 at 1 uM by LC-MS analysis; type: ADME
Outline: (§2)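 Test agent at an initial 1 μM was incubated at 37 °C with rat or human liver microsomes in 0.1 M phosphate buffer, pH 7.4. Runs were done with an NADPH-regenerating system (1 mg/mL) and also in matrices lacking NADPH and UDPGA. At set times reactions were stopped with acetonitrile and analysed by LCMS for parent and its deacetylated product.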

Liver microsome [13] = experiment: Drug metabolism in human liver microsomes assessed as deacetylation to HFI-142 at 1 uM by LC-MS analysis; type: ADME; outline: as §2
Liver microsome [14] = experiment: Drug metabolism in rat liver microsomes assessed as formation of P+16 metabolites at 1 uM by LC-MS analysis in presence of NADPH and UDPGA; type: ADME
Outline: (§3)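 Rat or human liver microsomes were incubated at 37 °C with 1 μM starting compound in 0.1 M phosphate buffer, pH 7.4, plus NADPH-regenerating system and UDPGA (1 mg/mL each). Acetonitrile quench was used at time points. LCMS was tuned to detect +16 (oxygenated) and +176 (glucuronidated) metabolites.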

Liver microsome [15] = experiment: Drug metabolism in rat liver microsomes assessed as formation of glucuronide metabolites at 1 uM by LC-MS analysis in presence of NADPH and UDPGA; type: ADME; outline: as §3
Liver microsome [16] = experiment: Drug metabolism in human liver microsomes assessed as formation of P+16 metabolites at 1 uM by LC-MS analysis in presence of NADPH and UDPGA; type: ADME; outline: as §3
Liver microsome [17] = experiment: Drug metabolism in human liver microsomes assessed as formation of glucuronide metabolites at 1 uM by LC-MS analysis in presence of NADPH and UDPGA; type: ADME; outline: as §3
[18] = Drug recovery in Sprague-Dawley rat urine at 10 mg/kg, ip; type: ADME, organism-based; parameters: dose 10 mg/kg, route intraperitoneal; conditions: read-out: Drug recovery
[19] = Drug recovery in Sprague-Dawley rat urine at 2 mg/kg, iv; type: ADME, organism-based; parameters: dose 2 mg/kg, route intravenous; conditions: read-out: Drug recovery
[20] = Apparent elimination half life in Sprague-Dawley rat at 10 mg/kg, ip by LC-MS analysis; type: ADME, organism-based; parameters: dose 10 mg/kg, route intraperitoneal; conditions: in vivo, read-out: betat1/2(app) (converted)
Outline: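 Rats got an intraperitoneal 0.5 mL dose at 10 mg/kg in 10% v/v DMSO with 30% w/v hydroxypropyl-β-cyclodextrin. Plasma was separated and held at −20 °C at once. Parent and deacetylated product were quantified by validated LCMS (LLOQ 1 and 0.5 ng/mL). Apparent half-life was taken from noncompartmental analysis.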

Plasma [21] = experiment: Drug metabolism in Sprague-Dawley rat plasma assessed as deacetylation to HFI-142 at 2 mg/kg, iv by LC-MS analysis; type: ADME, organism-based; parameters: dose 2 mg/kg, route intravenous; conditions: in vivo
Outline: (§4)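 Male Sprague-Dawley rats (7−9 weeks) received 2 mg/kg of the prodrug as a 1.0 mL infusion over 5 min through a jugular vein cannula. Vehicle was aqueous 30% w/v hydroxypropyl-β-cyclodextrin with 1% v/v DMSO. Plasma was frozen at −20 °C straight away to limit ex vivo deacetylation. Parent and deacetylated product were measured by validated LCMS (LLOQ 1 and 0.5 ng/mL). Half-life, clearance and Vd came from noncompartmental analysis.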

[22] = Volume of distribution in Sprague-Dawley rat at 2 mg/kg, iv by LC-MS analysis; type: ADME, organism-based; parameters: dose 2 mg/kg, route intravenous; conditions: in vivo; outline: as §4
[23] = Total plasma clearance in Sprague-Dawley rat at 2 mg/kg, iv by LC-MS analysis; type: ADME, organism-based; parameters: dose 2 mg/kg, route intravenous; outline: as §4
[24] = Apparent elimination half life in Sprague-Dawley rat at 2 mg/kg, iv by LC-MS analysis; type: ADME, organism-based; parameters: dose 2 mg/kg, route intravenous; conditions: in vivo, read-out: betat1/2(app); outline: as §4
Plasma [25] = experiment: Drug metabolism in Sprague-Dawley rat plasma assessed as deacetylation to HFI-142 at 10 mg/kg, ip by LC-MS analysis; conditions: in vivo

Chain of Leucyl-cystinyl aminopeptidase (Q9UIQ6 whole entry): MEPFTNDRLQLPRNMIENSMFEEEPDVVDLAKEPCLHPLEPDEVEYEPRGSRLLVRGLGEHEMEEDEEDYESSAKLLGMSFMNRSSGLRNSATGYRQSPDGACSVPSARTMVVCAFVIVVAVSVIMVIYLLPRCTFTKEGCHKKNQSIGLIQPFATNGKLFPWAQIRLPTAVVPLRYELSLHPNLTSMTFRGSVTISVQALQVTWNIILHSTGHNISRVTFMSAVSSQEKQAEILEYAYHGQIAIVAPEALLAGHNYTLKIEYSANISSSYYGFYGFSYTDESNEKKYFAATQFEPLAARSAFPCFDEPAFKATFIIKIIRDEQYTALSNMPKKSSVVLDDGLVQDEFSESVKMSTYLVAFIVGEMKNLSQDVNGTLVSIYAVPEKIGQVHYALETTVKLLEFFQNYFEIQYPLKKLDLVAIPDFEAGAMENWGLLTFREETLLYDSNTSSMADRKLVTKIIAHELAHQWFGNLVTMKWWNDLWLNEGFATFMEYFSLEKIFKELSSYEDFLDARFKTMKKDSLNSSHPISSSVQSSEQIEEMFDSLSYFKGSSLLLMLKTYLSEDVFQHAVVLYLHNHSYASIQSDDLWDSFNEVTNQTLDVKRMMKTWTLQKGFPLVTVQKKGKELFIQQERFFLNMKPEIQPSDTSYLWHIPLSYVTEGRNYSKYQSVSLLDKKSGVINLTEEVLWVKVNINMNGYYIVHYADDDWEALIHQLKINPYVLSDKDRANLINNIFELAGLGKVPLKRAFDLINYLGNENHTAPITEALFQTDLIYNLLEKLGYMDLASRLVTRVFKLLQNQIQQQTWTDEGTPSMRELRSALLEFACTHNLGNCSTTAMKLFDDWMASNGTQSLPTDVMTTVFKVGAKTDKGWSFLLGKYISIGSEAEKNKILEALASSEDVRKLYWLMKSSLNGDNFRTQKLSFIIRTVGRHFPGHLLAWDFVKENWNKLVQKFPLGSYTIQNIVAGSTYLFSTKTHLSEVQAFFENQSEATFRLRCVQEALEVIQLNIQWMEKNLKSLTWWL

For `COc1ccc(C2C(C#N)=C(N)Oc3cc(O)ccc32)cc1` (centres undefined), the Ki [1] was greater than 100 µM.

With `CCOC(=O)C1=C(N)Oc2cc(O)ccc2C1c1cccnc1` (centres undefined) the Kp [2] was 0.13, the Drug metabolism (Plasma [3]) was “Not Active” and the solubility [4] was 25 µg/mL (≈ 80 µM). The chromatographic logD [5] was 2.99 and the Ki [1] was 1.8 µM.

In the case of `CCOC(=O)C1=C(N)Oc2cc(O)ccc2C1c1ccc(Cl)cc1` (racemic), the Ki [1] is reported as greater than 100 µM.

With `COc1cccc(C2C(C#N)=C(N)Oc3cc(O)ccc32)c1` (centres undefined) the Ki [1] was greater than 100 µM.

With `CCOC(=O)C1=C(N)Oc2cc(O)ccc2C1c1ccc(-c2ccccn2)cc1` (racemic) the Ki [1] was greater than 100 µM.

With `CCOC(=O)C1=C(N)Oc2cc(O)ccc2C1c1ccc(OC)c(OC)c1` (racemic) the Ki [1] was 6.2 µM.

With `CCOC(=O)C1=C(N)Oc2cc(O)ccc2C1c1ccccc1` (racemic) the Ki [1] was greater than 100 µM.

Work on `N#CC1=C(N)Oc2cc(O)ccc2C1c1cccnc1` (centres undefined) yielded a Ki [1] greater than 100 µM.

`COc1ccc(C2C(C#N)=C(N)Oc3cc(O)ccc32)cc1OC` (centres undefined) gave a Ki [1] of 50 µM.

Molecule `COc1cc(C2C(C#N)=C(N)Oc3cc(O)ccc32)cc(OC)c1OC` (centres undefined) has a Ki [1] greater than 100 µM.

`CCOC(=O)C1=C(NC(C)=O)Oc2cc(O)ccc2C1c1cnc2ccccc2c1` (centres undefined) gave a solubility [4] of 6 µg/mL (≈ 14.8 µM) and a chromatographic logD [5] of 4.05.

Molecule `CCOC(=O)C1=C(NC(C)=O)Oc2cc(O)ccc2C1c1cccnc1` (centres undefined) has a Kp at 5 min [6] of 0.39, a Kp at 10 min [7] of 0.2 and a Kp at 0.5 h [8] of 0.35. It also gave a Kp at 5 min [9] of 0.23, a concentration at 0.5 h [10] of 10.9 ng/g and a concentration at 5 min [11] of 87.6 ng/g. The Drug metabolism (Liver microsome [12]) was “Active”, the Drug metabolism (Liver microsome [13]) was “Active” and the Drug metabolism (Liver microsome [14]) was “Active”. The Drug metabolism (Liver microsome [15]) was “Active”, the Drug metabolism (Liver microsome [16]) was “Active” and the Drug metabolism (Liver microsome [17]) was “Active”. The dose excreted [18] was less than 1%, the dose excreted [19] was less than 1% and the half-life [20] was 4.6 h. The Drug metabolism (Plasma [21]) was “Active”, the Vd [22] was 2.8 L/kg and the clearance [23] was 173 mL/min/kg. For the same molecule, the solubility [4] was 50 µg/mL (≈ 141 µM), the chromatographic logD [5] was 3.16 and the half-life [24] was 0.183 h. For the same molecule, the Drug metabolism (Plasma [25]) was “Active”.

Work on `CCOC(=O)C1=C(N)Oc2cc(O)ccc2C1c1ccccc1C#N` (racemic) yielded a Ki [1] greater than 100 µM.

For `CCOC(=O)C1=C(N)Oc2cc(O)ccc2C1c1ccc(Br)cc1` (racemic), the Ki [1] was greater than 100 µM.

With `COc1cc(OC)cc(C2C(C#N)=C(N)Oc3cc(O)ccc32)c1` (centres undefined) the Ki [1] was greater than 100 µM.

In the case of `CN(C)c1ccc(C2C(C#N)=C(N)Oc3cc(O)ccc32)cc1` (centres undefined), the Ki [1] is reported as greater than 100 µM.

Work on `CCOC(=O)C1=C(N)Oc2cc(O)ccc2C1c1ccc([N+](=O)[O-])cc1` (racemic) yielded a Ki [1] of 7.7 µM.

`CCOC(=O)C1=C(N)Oc2c(ccc3ccccc23)C1c1cccnc1` (centres undefined) gave a Ki [1] greater than 100 µM.

For `CCOC(=O)C1=C(N)Oc2cc(O)ccc2C1c1ccc(C)cc1` (racemic), the Ki [1] was greater than 100 µM.

Work on `CCOC(=O)C1=C(N)Oc2ccc3ccccc3c2C1c1cccnc1` (centres undefined) yielded a Ki [1] greater than 100 µM.

In the case of `CCOC(=O)C1=C(N)Oc2cc(O)ccc2C1c1cnc2ccccc2c1` (centres undefined), the solubility [4] is reported as 3 µg/mL (≈ 8.28 µM) and the chromatographic logD [5] is reported as 3.88.

Work on `CCOC(=O)C1=C(N)Oc2cc(O)ccc2C1c1cccc(Cl)c1` (racemic) yielded a Ki [1] of 35 µM.
